Bioassay records from PubChem BioAssay.
STAT3 inh-1: STAT3 signaling inhibition; U3A cells, IL-6 STAT3-luciferase reporter, luminescence; host cell line lacks STAT1; AID 862; 190,000 compounds, 0.89% hits; inhibition, % at 5.5 µM;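 active = inhibition above the mean inhibition across all screened compounds plus 3 SD, cut at about 44% in these data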;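 note: 0% = DMSO only wells and 100% = 100 µM nifuroxazide control wells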
STAT3 act: STAT3 signaling activation; U3A cells, IL-6 STAT3-luciferase reporter, luminescence; 100% = signal with IL-6 EC80 alone; activation (% of control), % at 5.6 µM; 190,000 compounds, 0.91% hits;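 active = activation above the screen-wide mean of compound activation plus 3 SD, cut at about 130% in these data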;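 note: 0% = background luminescence of wells with medium and substrate only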
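Test system: STAT3-luciferase reporter U3A cells; Detection: reporter luminescence signal; Times: 1 h compound pre-exposure, 6 h IL-6 stimulation, 37 °C; Benchmarks: IL-6-only high control; Also added: IL-6 stimulus at 33 ng/mL final.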
STAT1 inh: inhibitors of IFN-gamma induced STAT1 signaling; NIH 3T3 STAT1-luciferase reporter, luminescence; inhibition, % at 5.5 µM; 200,000 compounds, 0.35% hits; AID 920;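 active = inhibition above a set limit, the mean inhibition across all tested compounds plus 3 SD, cut at about 34% in these data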;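 note: 0% = IFN-gamma with DMSO and 100% = IFN-gamma with 300 µM nifuroxazide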
TRAIL sens C8: sensitizes caspase-8 expressing cells to TRAIL | NB7+C8 cells + TRAIL, ATPlite viability luminescence | inhibition (viability loss, TRAIL sensitization), % at 10 µM | 360,000 compounds, 1% hits;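 active = compounds causing at least 50% loss of cell viability in the single-dose screen, relative to plate controls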
PPC-1+TRAIL kill: PPC-1 cancer cell killing with TRAIL present; AID 1443; PPC-1 cells + TRAIL, ATPLite viability luminescence; cell killing (% activity), % at 4 µM or 5 µM; 220,000 compounds, 0.41% hits;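 active = cell killing above 50% in the first pass at 4 µM, then a duplicate retest at 5 µM averaging 50% or more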;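 note: plate controls were cells with TRAIL plus DMSO for no effect and medium-only wells lacking cells for full effect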
STAT3 inh-2: confirmation of STAT3 signaling inhibitors. shares compounds with STAT3 inh-1. U3A cells, IL-6 STAT3 luciferase reporter, luminescence; cell line lacks STAT1. inhibition, % at 5.7 µM. 1,200 compounds, 45% hits. AID 1265;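 active = inhibition above the hit cutoff computed for the primary STAT3 screen, cut at about 44% in these data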;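 note: 0% = IL-6 plus DMSO and 100% = IL-6 plus nifuroxazide control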
NFkB inh 2: NF-kappaB inhibition in STAT3 inhibitor counter-screen | shares compounds with STAT3 inh-1 | HEK293T NF-kB luciferase reporter, TNF-alpha induced | inhibition, % at 5.7 µM | 1,200 compounds, 36% hits | AID 1308;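 active = inhibition above the mean of solvent-only control wells plus 3 SD, cutoff set per campaign, cut at about 13% in these data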;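 note: 0% = TNF-alpha with DMSO and 100% = TNF-alpha with MG high control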
STAT1 inh 2: inhibits STAT1, counter-screen to STAT3 inhibitors. shares compounds with STAT3 inh-1. inhibition, % at 5.7 µM. NIH 3T3 STAT1-luciferase reporter, IFN-gamma induced, luminescence. AID 1317. 1,200 compounds, 27% hits;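 active = inhibition above the mean plus 3 SD of solvent-only control wells, limit set per screening run, cut at about 16% in these data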;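 note: 0% = DMSO with IFN-gamma and 100% = nifuroxazide control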
* = called active by the depositor; · = not tested or not shown. Most compounds without a hit are left out; they make up all but 1.8% or so of the library.

SMILES | STAT3 inh-1 | STAT3 act | STAT1 inh | TRAIL sens C8 | PPC-1+TRAIL kill | STAT3 inh-2 | NFkB inh 2 | STAT1 inh 2
CCOC(=O)CCCCC(=O)c1[nH]c(=O)[nH]c1CSc1nc(C)cc(C)n1 | 3.3 | 100.8 | 6.0 | 3.7 | 18.8 | · | · | ·
Cn1cc(C(=O)c2ccc(Cl)cc2)cc1-c1nc2ccccc2n1C | 46.1* | 66.1 | 16.2 | 14.0 | -5.9 | 31.9 | -3.4 | 5.8
CCCCOC(=O)c1[nH]c2c(c1C)C(=O)CC(c1cc(OC)c(OC)c(OC)c1)C2 (stereo not given) | 52.9* | 56.9 | 23.1 | 26.8 | 21.7 | 62.9* | 23.5* | 24.3*
O=C(Nc1ccc(C(=O)O)cc1)Nc1ccc([N+](=O)[O-])cc1 | · | · | · | -12.6 | · | · | · | ·
CCN(CC)c1ccc(/C=N/NC(=O)c2cnccn2)cc1 | -0.2 | 111.8 | -36.5 | 21.0 | 35.6 | · | · | ·
Cc1cc(C(=O)COC(=O)c2ccco2)c(C)n1Cc1ccco1 | 27.2 | 79.1 | 4.7 | 38.2 | 14.3 | · | · | ·
Cc1ccc(NC2=Nc3ccccc3CS2)cc1 | 59.0* | 55.2 | 0.1 | 55.1* | 46.3 | 25.5 | -8.8 | -95.7
COc1ccc(NC(=O)c2c(Nc3ccccc3)sc(C(=O)c3ccc(F)cc3)c2N)cc1 | 61.0* | 49.5 | 23.9 | 30.2 | -0.2 | 37.4 | 35.1* | 42.9*
Oc1ccc(C[C@H]2CNC(=S)N2CC2CCCN2C[C@H](Cc2ccccc2)N2C[C@H](Cc3ccc(O)cc3)N(CCc3ccccc3)C2=S)cc1 (stereo not given in full) | · | · | · | 10.0 | · | · | · | ·
CCCN(C(=O)CSc1nc(C2CC2)n(-c2ccccc2)n1)C1CCS(=O)(=O)C1 (stereo not given) | · | · | · | -4.5 | · | · | · | ·
COc1ccc(C(=O)Nc2ccc3oc(Cc4ccc(Cl)cc4)nc3c2)cc1OC | 51.2* | 63.0 | 9.4 | 9.3 | 12.9 | 44.8* | 7.6 | 3.1
COc1ccc(OCC(=O)Nc2ccc3c(c2)CCC3)cc1 | · | · | · | -3.3 | · | · | · | ·
Cc1nn(-c2nc3ccccc3s2)c(N)c1-c1ccccc1 | -21.5 | 118.6 | -46.7 | 28.1 | 21.3 | · | · | ·
CCc1ccc(/C=C2/SC(=S)N(CCC(=O)NCCCN3CCOCC3)C2=O)cc1 | · | · | · | 25.3 | · | · | · | ·
CC1=NC(=O)C(N=Nc2cccc(C(=O)O)c2)N1c1ccccc1 (stereo not given) | 64.9* | 45.5 | 28.8 | 2.6 | 19.7 | 41.4 | 17.9* | -30.2
O=C(CCSc1ccc(Cl)cc1)N1CCOCC1 | 1.0 | 102.4 | -27.7 | -6.0 | 7.3 | · | · | ·
CC1CCN(C(=O)Cn2c(=O)c3cccn3c3ccccc32)CC1 | · | · | · | -0.8 | · | · | · | ·
CC1CC(=O)N(CC(=O)Nc2ccc(F)cc2F)c2ccccc2S1(=O)=O (stereo not given) | · | · | · | -11.8 | · | · | · | ·
CN(c1ccc(C(=O)N2CCN(Cc3ccc4c(c3)OCO4)CC2)cc1)S(=O)(=O)c1ccccc1 | 48.8* | 59.9 | 7.9 | 14.6 | 22.3 | 41.3 | 11.1 | 6.1
Cc1ccc(-c2nc(-c3ccccc3)no2)cc1 | 55.1* | 54.5 | -34.7 | 36.8 | 11.1 | 39.8 | 4.6 | -48.6
COc1cc(/C=N/Nc2snc(SC)c2C#N)cc(OC)c1OC | 59.2* | 50.9 | 8.2 | 38.4 | 22.9 | 40.6 | 3.6 | -7.2
CCCCCc1ccc(OCCOCCn2c[n+](C)c3ccccc32)c(CCCCC)c1 | 56.1* | 53.9 | 30.7 | 38.6 | 44.6 | 65.9* | 15.7* | 22.8*
COc1ccc(Cc2nc3ccc(C(=O)NCCc4ccncc4)cc3o2)cc1OC | · | · | · | 6.8 | · | · | · | ·
O=C(c1ccccc1)N1CCC(c2nc(-c3ccc(S(=O)(=O)NCC4CCCO4)cc3)no2)CC1 (stereo not given) | 69.4* | 42.1 | 18.9 | 4.7 | 5.4 | 40.7 | 22.0* | 27.4*
Cc1cc(Cl)c(S(=O)(=O)N2CCN(c3ccc(F)cc3)CC2)cc1OCC(=O)NC1CCCCC1 | 88.4* | 27.3 | 17.7 | 26.6 | 11.0 | 84.6* | 35.1* | 9.6
SMILES | STAT3 inh-1 | STAT3 act | STAT1 inh | TRAIL sens C8 | PPC-1+TRAIL kill | STAT3 inh-2 | NFkB inh 2 | STAT1 inh 2
O=C(NN=C1CCCCCCC1)c1ccccn1 | -6.4 | 108.0 | -20.8 | -0.8 | 12.1 | · | · | ·
O=c1cc(CSc2nnc(-c3cccs3)n2Cc2ccccc2)nc2sc3ccccc3n12 | 60.0* | 53.2 | 23.1 | 11.3 | 12.2 | 57.0* | 12.0 | 22.7*
O=C(C1CCC1)N1CCc2cc(S(=O)(=O)Nc3ccc4c(c3)OCCO4)ccc21 | 65.3* | 49.2 | 22.3 | 13.2 | 8.3 | 50.4* | 7.6 | 20.6*
CCC(C)NC(=O)c1cn(CC)c2ccc(S(=O)(=O)N3CCCCCC3)cc2c1=O (stereo not given) | · | · | · | 9.4 | · | · | · | ·
COC(=O)c1ccc(NC(=O)CCN2CCN(CCC(=O)Nc3ccc(C(=O)OC)cc3)CC2)cc1 | 48.6* | 60.8 | 0.0 | 15.1 | 19.3 | 38.3 | 8.3 | 4.2
O=C(CSc1nnc(Cn2nnc3ccccc32)o1)N(Cc1ccc(F)cc1)c1ccccc1 | 75.6* | 36.6 | 20.1 | 17.8 | 27.5 | 71.8* | 23.8* | 19.1*
CCc1c(C)nc2ncnn2c1NCCc1ccc(OC)cc1 | 66.5* | 44.1 | 20.1 | 23.3 | -5.3 | 65.4* | 28.1* | 25.8*
O=C(O)CCCC(=O)Nc1ccccc1Oc1ccccc1 | · | · | · | -18.8 | 20.8 | · | · | ·
CC1CCN(C(=O)c2ccc(SCc3ccccc3F)c([N+](=O)[O-])c2)CC1 | -2.0 | 99.5 | -5.4 | 12.8 | 11.2 | · | · | ·
COc1ccc(NC(=O)C2CCCN(S(=O)(=O)c3ccccc3)C2)c(OC)c1 (stereo not given) | · | · | · | 9.1 | · | · | · | ·
CN(C)c1ccc(-c2n(C)c3ccccc3[n+]2C)cc1 | 74.4* | 39.5 | 18.7 | 8.3 | 1.3 | 64.9* | -6.6 | 24.3*
Cc1ccc(/C=C(\C#N)C(=O)NCC2CCCO2)o1 (stereo not given) | 23.7 | 82.9 | -5.7 | -9.6 | -4.7 | · | · | ·
Cc1cccc(NC(=O)c2onc3c2CCCC3)n1 | 70.6* | 42.5 | -22.1 | 86.1* | 80.8* | 54.8* | 17.8* | -22.6
CC(C)CN1C(=O)c2ccc(C(=O)Nc3ccncc3)cc2C1=O | 48.9* | 62.7 | 14.3 | 5.1 | 18.4 | 56.6* | 6.4 | 7.9
O=C(/C=C/c1ccc(OCCCF)cc1)N1CCOCC1 | · | · | · | 19.5 | · | · | · | ·
Cc1ccc(OCCSc2nc3ccccc3n2CCC(=O)O)c(C(C)C)c1 | · | · | · | -4.1 | · | · | · | ·
Cc1nn(-c2ccccc2)c(C)c1/C=N/n1cnnc1 | 15.8 | 93.0 | -5.8 | 0.2 | -22.1 | · | · | ·
CN1C2C=C3C(C#N)=C(N)C(C#N)(C#N)[C@H](c4c(F)cccc4F)[C@H]3C1CC2 (stereo not given in full) | 2.6 | 101.1 | -0.1 | -0.3 | -26.4 | · | · | ·
NS(=O)(=O)c1ccc(NC(=S)NCc2ccc3c(c2)OCO3)cc1 | 9.8 | 94.5 | 5.5 | -4.8 | -11.2 | · | · | ·
CS(=O)(=O)N1CCc2cc(-c3csc(NC(=O)Cc4cccs4)n3)ccc21 | 81.9* | 35.9 | 4.2 | 27.0 | 16.1 | 71.9* | 18.8* | 8.0
C=CCNC(=O)/C(C#N)=C/c1ccc(SC)cc1 | 11.2 | 92.7 | 7.7 | -5.8 | 6.4 | · | · | ·
